Measurements taken from ChEMBL document CHEMBL1828552, “Synthesis and studies of novel 2-(4-cyano-3-trifluoromethylphenyl amino)-4-(quinoline-4-yloxy)-6-(piperazinyl/piperidinyl)-s-triazines as potential antimicrobial, antimycobacterial and anticancer agents” (2011).
≈ marks a conversion by molar mass, not a printed value.

Columns and labels:
[1] = tested on: Aspergillus fumigatus; assay: Antifungal activity against 10^5 CFU/mL Aspergillus fumigatus MTCC 343 after 48 hrs by agar streak dilution method; assay type: functional; settings: MTCC 343, 48 h
In short: (§1)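 Agar streak dilution for fungi. Stock 100 µg/mL in DMSO; graded amounts were mixed into molten Sabouraud dextrose agar and poured at 4–5 mm depth. Serial dilutions ran over […]. About 10⁵ CFU/mL inoculum was applied, with incubation at 37 ± 1 °C for 48 h. MIC was read from the dilution series.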

[2] = tested on: Staphylococcus aureus; assay: Antibacterial activity against 10^5 CFU/mL Staphylococcus aureus MTCC 96 after 24 hrs by agar streak dilution method; assay type: functional; settings: MTCC 96, 24 h
In short: (§2)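 Agar streak dilution. Stock 100 µg/mL in DMSO; graded amounts were mixed into molten nutrient agar and poured at 4–5 mm depth. Plates carried serial dilutions over […]. About 10⁵ CFU/mL of each bacterium was applied, and plates were incubated at 37 ± 1 °C for 24 h. MIC was read from the dilution series.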

[3] = tested on: Aspergillus niger; assay: Antifungal activity against 10^5 CFU/mL Aspergillus niger MTCC 282 after 48 hrs by disc diffusion technique; assay type: functional
[4] = tested on: Aspergillus fumigatus; assay: Antifungal activity against 10^5 CFU/mL Aspergillus fumigatus MTCC 343 after 48 hrs by disc diffusion technique; assay type: functional
[5] = tested on: DU-145; assay: Cytotoxicity against […] human DU145 cells after 48 hrs by SRB assay; assay type: functional; settings: DU-145, 48 h
In short: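 SRB assay in DU-145 cells grown in RPMI 1640 with 10% FBS and 2 mM L-glutamine. Cells were plated and held 24 h before addition of four 10-fold concentrations. After 48 h, cells were TCA-fixed, stained with 0.4% SRB and read at 540 nm. GI50, TGI and LC50 were derived against time-zero and control wells; each value is the mean of three experiments.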

[6] = tested on: Mycobacterium tuberculosis; assay: Antimycobacterial activity against 10^4 to 10^7 CFU/mL Mycobacterium tuberculosis H37Rv after 24 hrs measured after 28 days post-inoculation; assay type: functional
In short: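 Secondary MIC on Lowenstein-Jensen medium. DMSO dilutions (50, 25, 12.5, 6.25, […]) added to L.J. medium, then inspissated. Tubes incubated at 37 ± 1 °C for 24 h, then streaked with 5×10⁴ H37Rv bacilli per tube. Growth read at 12, 22 and 28 days against drug-free controls. MIC = no colonies or fewer than 20 colonies.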

[7] = tested on: Bacillus cereus; assay: Antibacterial activity against 10^5 CFU/mL Bacillus cereus MTCC 619 after 24 hrs by disc diffusion technique; assay type: functional
In short: (§3)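 Disc diffusion on Mueller–Hinton agar poured 5 mm deep. The surface was swabbed with a 10⁵ CFU/mL […] suspension. Filter-paper discs 6.25 mm in diameter were soaked in compound in DMSO and placed on the agar. Plates were incubated 24 h at 37 ± 1 °C, and the inhibition zone was measured in mm. A DMSO disc served as blank.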

[8] = tested on: Pseudomonas aeruginosa; assay: Antibacterial activity against 10^5 CFU/mL Pseudomonas aeruginosa MTCC 741 after 24 hrs by disc diffusion technique; assay type: functional; in short: as §3
[9] = tested on: Salmonella typhi; assay: Antibacterial activity against 10^5 CFU/mL Salmonella typhi MTCC 733 after 24 hrs by agar streak dilution method; assay type: functional, Salmonella enterica subsp. enterica serovar Typhi; settings: Salmonella enterica, MTCC 733, 24 h
[10] = tested on: Bacillus cereus; assay: Antibacterial activity against 10^5 CFU/mL Bacillus cereus MTCC 619 after 24 hrs by agar streak dilution method; assay type: functional; settings: MTCC 619, 24 h; in short: as §2
[11] = tested on: Staphylococcus aureus; assay: Antibacterial activity against 10^5 CFU/mL Staphylococcus aureus MTCC 96 after 24 hrs by disc diffusion technique; assay type: functional; in short: as §3
[12] = tested on: Klebsiella pneumoniae; assay: Antibacterial activity against 10^5 CFU/mL Klebsiella pneumoniae MTCC 109 after 24 hrs by agar streak dilution method; assay type: functional; settings: MTCC 109, 24 h; in short: as §2
[13] = tested on: Aspergillus niger; assay: Antifungal activity against 10^5 CFU/mL Aspergillus niger MTCC 282 after 48 hrs by agar streak dilution method; assay type: functional; settings: MTCC 282, 48 h; in short: as §1
[14] = tested on: Aspergillus clavatus; assay: Antifungal activity against 10^5 CFU/mL Aspergillus clavatus MTCC 1323 after 48 hrs by disc diffusion technique; assay type: functional
[15] = tested on: Klebsiella pneumoniae; assay: Antibacterial activity against 10^5 CFU/mL Klebsiella pneumoniae MTCC 109 after 24 hrs by disc diffusion technique; assay type: functional; in short: as §3
[16] = tested on: Pseudomonas aeruginosa; assay: Antibacterial activity against 10^5 CFU/mL Pseudomonas aeruginosa MTCC 741 after 24 hrs by agar streak dilution method; assay type: functional; settings: MTCC 741, 24 h; in short: as §2
[17] = tested on: Proteus vulgaris; assay: Antibacterial activity against 10^5 CFU/mL Proteus vulgaris MTCC 1771 after 24 hrs by agar streak dilution method; assay type: functional; settings: MTCC 1771, 24 h; in short: as §2
[18] = tested on: Candida albicans; assay: Antifungal activity against 10^5 CFU/mL Candida albicans MTCC 183 after 48 hrs by disc diffusion technique; assay type: functional
[19] = tested on: Escherichia coli; assay: Antibacterial activity against 10^5 CFU/mL Escherichia coli MTCC 739 after 24 hrs by disc diffusion technique; assay type: functional; in short: as §3
[20] = tested on: Aspergillus clavatus; assay: Antifungal activity against 10^5 CFU/mL Aspergillus clavatus MTCC 1323 after 48 hrs by agar streak dilution method; assay type: functional; settings: MTCC 1323, 48 h; in short: as §1
[21] = tested on: Shigella flexneri; assay: Antibacterial activity against 10^5 CFU/mL Shigella flexneri MTCC 1457 after 24 hrs by agar streak dilution method; assay type: functional; settings: MTCC 1457, 24 h; in short: as §2
[22] = tested on: Escherichia coli; assay: Antibacterial activity against 10^5 CFU/mL Escherichia coli MTCC 739 after 24 hrs by agar streak dilution method; assay type: functional; settings: MTCC 739, 24 h; in short: as §2
[23] = tested on: Candida albicans; assay: Antifungal activity against 10^5 CFU/mL Candida albicans MTCC 183 after 48 hrs by agar streak dilution method; assay type: functional; settings: MTCC 183, 48 h; in short: as §1
[24] = tested on: Shigella flexneri; assay: Antibacterial activity against 10^5 CFU/mL Shigella flexneri MTCC 1457 after 24 hrs by disc diffusion technique; assay type: functional; in short: as §3
[25] = tested on: Proteus vulgaris; assay: Antibacterial activity against 10^5 CFU/mL Proteus vulgaris MTCC 1771 after 24 hrs by disc diffusion technique; assay type: functional; in short: as §3
[26] = tested on: Salmonella typhi; assay: Antibacterial activity against 10^5 CFU/mL Salmonella typhi MTCC 733 after 24 hrs by disc diffusion technique; assay type: functional, Salmonella enterica subsp. enterica serovar Typhi
In short: (§4)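 Disc diffusion. Mueller-Hinton agar autoclaved 120 °C 30 min, poured 5 mm deep. Surface swabbed with 10⁵ CFU/mL suspension […]. 6.25 mm filter-paper discs soaked in compound in DMSO; DMSO-only disc as blank. Incubated 37 ± 1 °C, 24 h for bacteria or 48 h for fungi. Ciprofloxacin and ketoconazole discs as reference drugs. Inhibition zone measured in mm.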

[27] = tested on: Aspergillus fumigatus; assay: Antifungal activity against 10^5 CFU/mL Aspergillus fumigatus MTCC 343 at 100 ug/ml after 48 hrs by disc diffusion technique; assay type: functional; settings: MTCC 343, 48 h, read-out: IZ; in short: as §4
[28] = tested on: Candida albicans; assay: Antifungal activity against 10^5 CFU/mL Candida albicans MTCC 183 at 100 ug/ml after 48 hrs by disc diffusion technique; assay type: functional; settings: MTCC 183, 48 h, read-out: IZ; in short: as §4
[29] = tested on: Aspergillus niger; assay: Antifungal activity against 10^5 CFU/mL Aspergillus niger MTCC 282 at 100 ug/ml after 48 hrs by disc diffusion technique; assay type: functional; settings: MTCC 282, 48 h, read-out: IZ; in short: as §4
[30] = tested on: Aspergillus clavatus; assay: Antifungal activity against 10^5 CFU/mL Aspergillus clavatus MTCC 1323 at 100 ug/ml after 48 hrs by disc diffusion technique; assay type: functional; settings: MTCC 1323, 48 h, read-out: IZ; in short: as §4

SMILES: CC1CC(C)CN(c2nc(Nc3ccc(C#N)c(C(F)(F)F)c3)nc(Oc3ccnc4ccccc34)n2)C1 (stereo unspecified)
- MIC [1]: 50 µg/mL (≈ 96.2 µM)
- MIC [2]: 6.25 µg/mL (≈ 12 µM)
- inhibition zone (IZ) [3]: 23 mm
- inhibition zone (IZ) [4]: 25 mm
- GI50 [5]: 27.2 µM
- LC50 (concentration giving 50% net cell kill relative to time zero) [5]: > 100 µM
- TGI [5]: 68 µM
- MIC99 [6]: 3.12 µg/mL (≈ 6.01 µM)
- inhibition zone (IZ) [7]: 25 mm
- inhibition zone (IZ) [8]: 24 mm
- MIC [9]: 12.5 µg/mL (≈ 24.1 µM)
- MIC [10]: 12.5 µg/mL (≈ 24.1 µM)
- inhibition zone (IZ) [11]: 27 mm
- MIC [12]: 25 µg/mL (≈ 48.1 µM)
- MIC [13]: 50 µg/mL (≈ 96.2 µM)
- inhibition zone (IZ) [14]: 26 mm
- inhibition zone (IZ) [15]: 23 mm
- MIC [16]: 12.5 µg/mL (≈ 24.1 µM)
- MIC [17]: 6.25 µg/mL (≈ 12 µM)
- inhibition zone (IZ) [18]: 18 mm
- inhibition zone (IZ) [19]: 25 mm
- MIC [20]: 25 µg/mL (≈ 48.1 µM)
- MIC [21]: 12.5 µg/mL (≈ 24.1 µM)
- MIC [22]: 12.5 µg/mL (≈ 24.1 µM)
- MIC [23]: 100 µg/mL (≈ 192 µM)
- inhibition zone (IZ) [24]: 25 mm
- inhibition zone (IZ) [25]: 27 mm
- inhibition zone (IZ) [26]: 27 mm

SMILES: CC(=O)N1CCN(c2ccc(OCC3COC(Cn4ccnc4)(c4ccc(Cl)cc4Cl)O3)cc2)CC1 (stereo unspecified) [KETOCONAZOLE]
- MIC [1]: ≤ 1 µg/mL
- zone of inhibition at 100 µg/mL [27]: 29 mm
- zone of inhibition at 100 µg/mL [28]: 33 mm
- zone of inhibition at 100 µg/mL [29]: 30 mm
- zone of inhibition at 100 µg/mL [30]: 31 mm
- MIC [13]: ≤ 3 µg/mL
- MIC [20]: ≤ 1 µg/mL
- MIC [23]: ≤ 1 µg/mL
